T cell HTS = modulators of CD8 T cell-vesicle binding, primary screen, mouse 2C CD8+ T cells, flow cytometry | 2C CD8+ T cell-vesicle binding; stronger effect = lower value | response (vesicle binding), % at 7 µM | actives 0.068% (n = 330,000) | AID 2052, 2009;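 active = response, share of CD8 T cells binding vesicles, and their 90th percentile fluorescence all below set limits, cut at about 80% in these data, passing the limit was not always enough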;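 note: values below 100% mean blocked vesicle binding to the CD8+ T cells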
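Test system: purified 2C TCR transgenic mouse naive CD8+ T cells. Probe or stimulus: QL9-peptide-loaded Drosophila micro-vesicles bearing Ld, ICAM-1 and B7-1. Incubation: binding step 1.5 h, 37 °C, antibody labelling 20 min, ice. Measured by: flow cytometry of vesicle-bound cells.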
S1P3 antagonist = S1P3 receptor antagonists, primary screen, cell-based; inhibition, % at 4.98 µM; AID 485, 2006; CHO S1P3 NFAT-BLA reporter, FRET fluorescence, antagonist mode; actives 0.27% (n = 170,000); Sphingosine 1-phosphate receptor 3 (Homo sapiens), Q99500;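 active = inhibition above the plate cutoff, the mean inhibition of test wells on that plate plus 3 SD, cut at about 28% in these data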;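 note: cells challenged with S1P at its EC80 of 0.8 µM; blue over green emission ratio from cleaved BLA substrate after 4 h stimulation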
Target sequence (Q99500 whole entry, looked up): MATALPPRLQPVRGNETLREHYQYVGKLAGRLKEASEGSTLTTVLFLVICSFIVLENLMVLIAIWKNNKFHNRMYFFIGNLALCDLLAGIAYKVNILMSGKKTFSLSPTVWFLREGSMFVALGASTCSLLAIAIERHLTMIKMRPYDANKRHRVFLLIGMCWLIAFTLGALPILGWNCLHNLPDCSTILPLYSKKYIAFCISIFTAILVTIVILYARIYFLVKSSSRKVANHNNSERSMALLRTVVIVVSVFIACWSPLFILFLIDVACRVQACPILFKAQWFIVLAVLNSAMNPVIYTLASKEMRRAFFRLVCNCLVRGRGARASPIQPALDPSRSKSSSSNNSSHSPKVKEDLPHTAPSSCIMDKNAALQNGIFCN
Yeast superoxide = reduction of superoxide in aged yeast, primary screen, HTS. S. cerevisiae aged cells, superoxide DHE fluorescence; stronger effect = lower value. superoxide response (% of plate mean), % at 10 µM. actives 0.18% (n = 330,000). AID 2690, 2010;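 active = superoxide response under a set limit, about three screen SD below normal, cut at about 65% in these data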;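 note: yeast aged for seven days with compound at 30 °C before DHE staining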
Superoxide pick = superoxide lowering in aged yeast cells, confirmation, cherry picked compounds; shares compounds with Yeast superoxide; S. cerevisiae aging, superoxide DHE fluorescence; stronger effect = lower value; superoxide response (% of plate), % at 10 µM; actives 1% (n = 850);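 active = superoxide signal below 65% of the plate average of sample wells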;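 note: cells aged with compound for 7 days at 30 degrees C before staining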
DHE fluor count = DHE quenching or ROS scavenging interference in aged yeast, artefact control for yeast caloric restriction mimetic project, S. cerevisiae BY4741, flow cytometry | shares compounds with Yeast superoxide | DHE fluorescence; stronger effect = lower value | fluorescence response, % at 10 µM | 850 tested, under 10 active | AID 435000, 2010;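 active = fluorescence response below 15%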;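 note: lower means stronger quenching of DHE signal or ROS scavenging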
Each line names hits and unclear results; the compound was inactive in the other large screens (follow-up assays come after a bar, where shown). Only some compounds are listed: those with a hit (about 0.41% of all), similar ones and a draw of the others.

COc1cc(N2C(=O)CC(=O)NC2=O)cc(OC)c1OC	none (no result: S1P3 antagonist)
O=C(O)c1cc[c]([Hg][Cl])cc1	none (no result: S1P3 antagonist)
CC(C)n1c(O)c(C2c3cc(Cl)ccc3Oc3[nH]c(=O)n(C(C)C)c(=O)c32)c(=O)[nH]c1=O (stereo unspecified)	none (no result: T cell HTS, Yeast superoxide)
C[C@]12CC(=O)CC1CCC1C2CC[C@@]2(C)C1CC[C@@H]2O (stereo partly specified)	none (no result: S1P3 antagonist)
C[C@]12CC[C@@H](O)C[C@H]1CC[C@@H]1[C@@H]2CC[C@]2(C)C(=O)CC[C@@H]12	none (no result: S1P3 antagonist)
C=CC[C@@H](C)CC(=O)C(CCCN=[N+]=[N-])SOOc1ccccc1 (stereo partly specified)	none (no result: S1P3 antagonist)
C[C@]12CCC3C(CCC4=C/C(=N/OCC(=O)NC(CCC(N)=O)C(=O)O)CC[C@@]43C)C1CCC2O (stereo partly specified)	none (no result: S1P3 antagonist)
C[C@]12CCC3C(CC[C@@H]4C[C@H](O)CC[C@]34C)C1CCC2=O (stereo partly specified)	Yeast superoxide 64 (no result: S1P3 antagonist) | Superoxide pick inactive | DHE fluor count inactive
CC12CCC3C(CCC4C/C(=N/O)CCC43C)C1CCC2O (stereo unspecified)	none
Cc1cnc[nH]1	none (no result: S1P3 antagonist)
C[C@]12CCC(=O)C[C@@H]1CC[C@@H]1[C@@H]2CC[C@@]2(C)[C@H]1CC[C@]2(C)O	none (no result: T cell HTS, Yeast superoxide)
C[C@]12CCC(=O)C[C@@H]1CC[C@@H]1[C@@H]2CC[C@]2(C)[C@@H](O)CC[C@@H]12	Yeast superoxide 54 (no result: S1P3 antagonist) | Superoxide pick inactive | DHE fluor count inactive
C[C@]12CCC(=O)CC1CCC1C2CC[C@]2(C)C(OC(=O)CCC(=O)O)CCC12 (stereo partly specified)	Yeast superoxide 64 (no result: S1P3 antagonist) | Superoxide pick inactive | DHE fluor count inactive
CN(C)CC#CCn1c2ccccc2c2ccccc21	none | Superoxide pick inactive | DHE fluor count inactive
C[C@]12CCC3C(CCC4=C/C(=N/OCC(=O)NC(CCC(=O)O)C(=O)O)CC[C@@]43C)C1CCC2O (stereo partly specified)	Yeast superoxide 58 (no result: S1P3 antagonist) | Superoxide pick inactive | DHE fluor count inactive
COc1ccc(C(CNC(=O)CCc2ccsc2)N(C)C)cc1 (stereo unspecified)	none (no result: S1P3 antagonist)
Cc1cccc(C)c1NC(=O)CN(C)CC(=O)Nc1ccc(C#N)c(Cl)c1	none (no result: S1P3 antagonist)
C[C@]12CCC3C(CC[C@@H]4CC(=O)CC[C@]34C)C1CC[C@@H]2O (stereo partly specified)	Yeast superoxide 54 (no result: S1P3 antagonist) | Superoxide pick inactive | DHE fluor count inactive
OCC(Cl)CCl (stereo unspecified)	none (no result: S1P3 antagonist)
CN(C)CC#CCC(O)(c1ccccc1)C1CCCC1 (stereo unspecified)	none (no result: S1P3 antagonist)
C[C@]12CC[C@H](O)C[C@H]1CC[C@@H]1[C@@H]2CC[C@]2(C)C(=O)CC[C@@H]12	Yeast superoxide 48 (no result: S1P3 antagonist) | Superoxide pick inactive | DHE fluor count inactive

Compound activity (PubChem)
